This is an account of results in ChEMBL document CHEMBL1136237, “2-piperidin-4-yl-benzimidazoles with broad spectrum antibacterial activities” (2003).

≈ marks a conversion by molar mass, not a printed value.

The subject of assay [1] is Enterococcus faecalis. In words: Antibacterial activity determined against Enterococcus faecalis ATCC 828. It counts as functional. An outline of the steps:
(§1)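 Broth microdilution: an overnight-culture bacterial suspension was added to compound in 2.5% DMSO in water, giving a final inoculum of about 10^2–10^3 CFU/well. Plates were incubated 20–24 h at 37 °C, and growth relative to a no-compound control was read as A595. MIC was given as a range: complete inhibition at the upper concentration, viable cells at the lower.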

In assay [2] the test system is Escherichia coli. In words: Antibacterial activity determined against gram-negativeE. coli 25922. It is filed as functional. The gist of the method:
as §1

Another assay concerns Streptococcus pyogenes. In words: Antibacterial activity determined against gram-positive Streptococcus pyogenes 49399. It is filed as functional. The gist of the method: as §1
In assay [3] the test system is Enterococcus faecalis. In words: Antibacterial activity determined against Enterococcus faecalis ATCC 49757. It counts as functional. An outline of the steps:
as §1

The subject of another assay is Enterococcus hirae. In words: Antibacterial activity determined against gram-positive Enterococcus hirae 29212. It counts as functional. An outline of the steps:
as §1

Assay [4] has as its system Enterococcus faecalis. In words: Antibacterial activity determined against Enterococcus faecalis ATCC 23241. It is filed as functional. An outline of the steps:
as §1

The next assay deals with Proteus vulgaris. In words: Antibacterial activity determined against gram-negativeP. vulgaris 8427. It counts as functional. The gist of the method: as §1
The nature of assay [5]: Inhibition of bacterial transcription/translation.
The subject of the next assay is Pseudomonas aeruginosa. In words: Antibacterial activity determined against gram-negativeP. aeruginosa 25416. It counts as functional. The gist of the method: as §1
Assay [6] concerns Staphylococcus aureus. In words: Antibacterial activity determined against gram-positive Staphylococcus aureus 13709. It counts as functional. An outline of the steps:
as §1

Assay [7] deals with Enterococcus faecium. In words: Antibacterial activity determined against Enterococcus faecium ATCC 882. It counts as functional. An outline of the steps: as §1
The test system of another assay is Klebsiella pneumoniae. In words: Antibacterial activity determined against gram-negativeK. pneumoniae 13383. It counts as functional. An outline of the steps: as §1
The test system of assay [8] is Candida albicans. In words: Antibacterial activity determined against Candida albicans 10231. It is filed as functional. The gist of the method: (§2)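 Candida albicans: an overnight-culture yeast suspension was added to compound in 2.5% DMSO in water, giving a final inoculum of about 10^2–10^3 CFU/well. Plates were incubated 40–48 h at 25 °C, and growth versus a no-compound control was read as A595. MIC was given as a range: complete inhibition at the higher concentration, viable cells at the lower.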

In assay [9] the test system is Staphylococcus aureus. In words: Antibacterial activity determined against Staphylococcus aureus. It counts as functional. The gist of the method: as §1
Assay [10] concerns Enterococcus faecalis. In words: Antibacterial activity determined against Enterococcus faecalis ATCC 11823. It counts as functional. The gist of the method: as §1
For assay [11], the system named is Enterococcus faecalis. In words: Antibacterial activity determined against Enterococcus faecalis ATCC 4200. It is filed as functional. The gist of the method: as §1
The subject of assay [12] is Escherichia coli. In words: Antibacterial activity determined against Escherichia coli. It is filed as functional. An outline of the steps: as §1
Another assay has as its system Streptococcus pneumoniae. In words: Antibacterial activity determined against gram-positive Streptococcus pneumoniae 6303. It counts as functional. An outline of the steps: as §1
In assay [13] the test system is Enterococcus faecium. In words: Antibacterial activity determined against Enterococcus faecium ATCC 6569. It is filed as functional. An outline of the steps: as §1
Assay [14] deals with Candida albicans. In words: Antifungal activity determined against Candida albicans 10231. It is filed as functional. The gist of the method:
as §2

For assay [15], the system named is Enterococcus faecalis. In words: Anti-bacterial activity determined against Enterococcus faecalis ATCC 49757. It counts as functional. An outline of the steps: as §1

Consider `Clc1cc2nc(C3CCNCC3)n(Cc3ccc(CNC4CCNCC4)cc3)c2cc1Cl`, for which the MIC against Enterococcus faecalis [1] amounted to 12 µM (≈ 5.67 µg/mL); in the assay on Escherichia coli [2] it was 12 µM (≈ 5.67 µg/mL); against Streptococcus pyogenes it was 6 µM (≈ 2.83 µg/mL); against Enterococcus faecalis [3], 12 µM (≈ 5.67 µg/mL); with Enterococcus hirae it was 3 µM (≈ 1.42 µg/mL); against Enterococcus faecalis [4], 12 µM (≈ 5.67 µg/mL). In addition, the MIC was 25 µM (≈ 11.8 µg/mL) against Proteus vulgaris; 12 µM (≈ 5.67 µg/mL) in the assay with Pseudomonas aeruginosa; 6 µM (≈ 2.83 µg/mL) against Staphylococcus aureus [6]; 12 µM (≈ 5.67 µg/mL) with Enterococcus faecium [7]; 12 µM (≈ 5.67 µg/mL) against Klebsiella pneumoniae; 50 µM (≈ 23.6 µg/mL) in the assay on Candida albicans [8]. Also, the MIC is 6 µM (≈ 2.83 µg/mL) against Staphylococcus aureus [9]; 12 µM (≈ 5.67 µg/mL) against Enterococcus faecalis [10]; 12 µM (≈ 5.67 µg/mL) in the assay with Enterococcus faecalis [11]; 12 µM (≈ 5.67 µg/mL) against Escherichia coli [12]; 12 µM (≈ 5.67 µg/mL) with Streptococcus pneumoniae; 12 µM (≈ 5.67 µg/mL) in the assay on Enterococcus faecium [13]. Further, the IC50 in assay [5] was over 100 µM.

For `Clc1cc2nc(C3CCNCC3)n(Cc3ccc(CN4CCCNCC4)cc3)c2cc1Cl`, the MIC turned out to be 12 µM (≈ 5.67 µg/mL) against Enterococcus faecalis [1]; 12 µM (≈ 5.67 µg/mL) against Escherichia coli [2]; 6 µM (≈ 2.83 µg/mL) against Streptococcus pyogenes; 6 µM (≈ 2.83 µg/mL) with Enterococcus faecalis [3]; 3 µM (≈ 1.42 µg/mL) in the assay with Enterococcus hirae; 12 µM (≈ 5.67 µg/mL) in the assay on Enterococcus faecalis [4]. In addition, the minimal inhibitory concentration (MIC) with Proteus vulgaris is 25 µM (≈ 11.8 µg/mL); against Candida albicans [14], over 100 µM; in the assay with Pseudomonas aeruginosa it was 25 µM (≈ 11.8 µg/mL); in the assay with Staphylococcus aureus [6] it was 6 µM (≈ 2.83 µg/mL); against Enterococcus faecium [7], 12 µM (≈ 5.67 µg/mL); in the assay with Klebsiella pneumoniae it was 12 µM (≈ 5.67 µg/mL). Further, the MIC is 6 µM (≈ 2.83 µg/mL) in the assay with Staphylococcus aureus [9]; 12 µM (≈ 5.67 µg/mL) against Enterococcus faecalis [10]; 12 µM (≈ 5.67 µg/mL) in the assay with Enterococcus faecalis [11]; 12 µM (≈ 5.67 µg/mL) against Escherichia coli [12]; 12 µM (≈ 5.67 µg/mL) in the assay on Streptococcus pneumoniae; 6 µM (≈ 2.83 µg/mL) against Enterococcus faecium [13]. In assay [5], this compound returned an IC50 of over 100 µM.

Take `NC1CCN(Cc2ccc(Cn3c(C4CCNCC4)nc4cc(Cl)c(Cl)cc43)cc2)CC1`: the MIC against Enterococcus faecalis [1] turned out to be 12 µM (≈ 5.67 µg/mL); with Escherichia coli [2], 50 µM (≈ 23.6 µg/mL); in the assay with Streptococcus pyogenes, 6 µM (≈ 2.83 µg/mL); in the assay on Enterococcus faecalis [3], 12 µM (≈ 5.67 µg/mL); in the assay on Enterococcus hirae, 3 µM (≈ 1.42 µg/mL); against Enterococcus faecalis [4] it was 12 µM (≈ 5.67 µg/mL). Besides, the MIC came out at 25 µM (≈ 11.8 µg/mL) with Proteus vulgaris; 50 µM (≈ 23.6 µg/mL) in the assay on Candida albicans [14]; 12 µM (≈ 5.67 µg/mL) against Pseudomonas aeruginosa; 6 µM (≈ 2.83 µg/mL) against Staphylococcus aureus [6]; 12 µM (≈ 5.67 µg/mL) against Enterococcus faecium [7]; 25 µM (≈ 11.8 µg/mL) in the assay with Klebsiella pneumoniae. The MIC against Staphylococcus aureus [9] is 6 µM (≈ 2.83 µg/mL); in the assay with Enterococcus faecalis [10], 12 µM (≈ 5.67 µg/mL); against Enterococcus faecalis [11], 12 µM (≈ 5.67 µg/mL); in the assay on Escherichia coli [12] it was 50 µM (≈ 23.6 µg/mL); in the assay on Streptococcus pneumoniae, 25 µM (≈ 11.8 µg/mL); against Enterococcus faecium [13], 6 µM (≈ 2.83 µg/mL). For the same compound, in assay [5], the midpoint of inhibition, the IC50, lay at 60 µM.

On to `NCCNCc1ccc(Cn2c(C3CCNCC3)nc3cc(Cl)c(Cl)cc32)cc1`, for which the MIC came out at 12 µM (≈ 5.19 µg/mL) in the assay on Enterococcus faecalis [1]; 12 µM (≈ 5.19 µg/mL) against Escherichia coli [2]; 6 µM (≈ 2.59 µg/mL) against Streptococcus pyogenes; 12 µM (≈ 5.19 µg/mL) against Enterococcus faecalis [3]; 3 µM (≈ 1.3 µg/mL) against Enterococcus hirae; 12 µM (≈ 5.19 µg/mL) against Enterococcus faecalis [4]. In addition, the MIC in the assay on Proteus vulgaris is 25 µM (≈ 10.8 µg/mL); in the assay with Candida albicans [14], over 100 µM; in the assay on Pseudomonas aeruginosa, 12 µM (≈ 5.19 µg/mL); in the assay on Staphylococcus aureus [6], 6 µM (≈ 2.59 µg/mL); against Enterococcus faecium [7], 12 µM (≈ 5.19 µg/mL); in the assay on Klebsiella pneumoniae it was 12 µM (≈ 5.19 µg/mL). Besides, the MIC turned out to be 6 µM (≈ 2.59 µg/mL) against Staphylococcus aureus [9]; 6 µM (≈ 2.59 µg/mL) with Enterococcus faecalis [10]; 12 µM (≈ 5.19 µg/mL) in the assay with Enterococcus faecalis [11]; 12 µM (≈ 5.19 µg/mL) against Escherichia coli [12]; 12 µM (≈ 5.19 µg/mL) with Streptococcus pneumoniae; 6 µM (≈ 2.59 µg/mL) against Enterococcus faecium [13]. This compound returned an IC50 in assay [5] of 12 µM.

For the compound `Clc1cc2nc(C3CCNCC3)n(Cc3ccc(CNCCCn4ccnc4)cc3)c2cc1Cl`, the MIC was found to be 6 µM (≈ 2.98 µg/mL) with Enterococcus faecalis [1]; 12 µM (≈ 5.97 µg/mL) with Enterococcus faecalis [4]; 12 µM (≈ 5.97 µg/mL) in the assay on Enterococcus faecalis [15]; 12 µM (≈ 5.97 µg/mL) against Enterococcus faecium [7]; 12 µM (≈ 5.97 µg/mL) with Staphylococcus aureus [9]; 6 µM (≈ 2.98 µg/mL) against Enterococcus faecalis [10]. Further, the MIC against Enterococcus faecalis [11] came out at 12 µM (≈ 5.97 µg/mL); against Escherichia coli [12] it was 12 µM (≈ 5.97 µg/mL); with Enterococcus faecium [13], 6 µM (≈ 2.98 µg/mL). The compound also came in with an IC50 in assay [5] of over 100 µM.

On to `CCCCCCNCc1ccc(Cn2c(C3CCNCC3)nc3cc(Cl)c(Cl)cc32)cc1`, for which the MIC in the assay with Enterococcus faecalis [1] turned out to be 3 µM (≈ 1.42 µg/mL); against Escherichia coli [2], 6 µM (≈ 2.84 µg/mL); in the assay on Streptococcus pyogenes, 3 µM (≈ 1.42 µg/mL); in the assay with Enterococcus faecalis [3], 3 µM (≈ 1.42 µg/mL); in the assay on Enterococcus hirae it was 1 µM (≈ 0.473 µg/mL); against Enterococcus faecalis [4], 3 µM (≈ 1.42 µg/mL). Moreover, the MIC with Proteus vulgaris is 12 µM (≈ 5.68 µg/mL); against Candida albicans [14], 25 µM (≈ 11.8 µg/mL); against Pseudomonas aeruginosa, 25 µM (≈ 11.8 µg/mL); against Staphylococcus aureus [6], 3 µM (≈ 1.42 µg/mL); against Enterococcus faecium [7], 3 µM (≈ 1.42 µg/mL); in the assay on Klebsiella pneumoniae, 6 µM (≈ 2.84 µg/mL). Moreover, the MIC worked out at 3 µM (≈ 1.42 µg/mL) in the assay with Staphylococcus aureus [9]; 3 µM (≈ 1.42 µg/mL) with Enterococcus faecalis [10]; 3 µM (≈ 1.42 µg/mL) in the assay with Enterococcus faecalis [11]; 6 µM (≈ 2.84 µg/mL) against Escherichia coli [12]; 6 µM (≈ 2.84 µg/mL) with Streptococcus pneumoniae; 3 µM (≈ 1.42 µg/mL) against Enterococcus faecium [13]. For the same compound, the IC50 in [5] is over 100 µM.
